Data set [1] has as its target T1, Vitamin D3 receptor (Sus scrofa) (UniProt A3RGC1).
T1 sequence (whole entry): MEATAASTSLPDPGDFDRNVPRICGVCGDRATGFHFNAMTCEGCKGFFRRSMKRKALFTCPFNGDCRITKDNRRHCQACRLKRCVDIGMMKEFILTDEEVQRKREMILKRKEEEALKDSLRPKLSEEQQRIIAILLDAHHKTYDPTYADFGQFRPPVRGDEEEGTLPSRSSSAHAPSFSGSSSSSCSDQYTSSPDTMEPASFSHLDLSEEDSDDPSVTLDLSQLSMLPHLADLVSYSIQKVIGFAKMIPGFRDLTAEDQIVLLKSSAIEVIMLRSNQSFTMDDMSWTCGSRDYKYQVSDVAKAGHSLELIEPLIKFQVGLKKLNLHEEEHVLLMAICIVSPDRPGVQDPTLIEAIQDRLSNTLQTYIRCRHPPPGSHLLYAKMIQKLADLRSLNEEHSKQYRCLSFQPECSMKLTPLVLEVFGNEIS
In words: Displacement of [3H]1-alpha,25-(OH)2D3 from VDR in pig intestinal mucosa at EC50 relative to 1-alpha,25-(OH)2D3. In kind it is tissue-based. The procedure, abridged: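 Binding to vitamin D receptor (VDR), […]. Values are mean ± SD, n = 3.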

Data set [2] has as its system MCF7. In words: Antiproliferative activity against human MCF7 cells at EC50 after 72 hrs by [3H]thymidine incorporation assay relative to 1-alpha,25-(OH)2D3. In kind it is functional. The procedure, abridged: (§1)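 MCF-7 breast cancer cells; proliferation read by [³H]thymidine incorporation. Inhibition was scored at 10^-6 M, and the concentration giving half-maximal response was derived. Values are mean ± SD, n = 3.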

The subject of data set [3] is Mus musculus. In words: Toxicity in NMRI mouse assessed as induction of calcemic effect at 40 ug/kg, ip daily for 7 consecutive days measured after day 7 by colorimetric assay. In kind it is organism-based. The following applies: in vivo, 0.04 mg/kg. The essentials: (§2)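 Mice received a daily injection of compound. The calcemic effect was read as the percent increase in serum calcium levels.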

Data set [4] deals with Mus musculus. In words: Toxicity in NMRI mouse assessed as increase in serum calcium level at 100 ug/kg, ip daily for 7 consecutive days measured after day 7 by colorimetric assay. In kind it is organism-based. The conditions noted are these: in vivo, 0.1 mg/kg. The procedure, abridged:
as §2

The subject of data set [5] is MCF7. In words: Ratio of 1-alpha,25-(OH)2D3 to compound antiproliferative activity against human MCF7 cells at EC50 after 72 hrs by [3H]thymidine incorporation assay. In kind it is functional.
In data set [6] the test system is MCF7. In words: Antiproliferative activity against human MCF7 cells at 1 uM after 72 hrs by [3H]thymidine incorporation assay. In kind it is functional. The procedure, abridged:
as §1

Data set [7] has as its system Mus musculus. In words: Toxicity in NMRI mouse assessed as induction of calcemic effect at 100 ug/kg, ip daily for 7 consecutive days measured after day 7 by colorimetric assay. It counts as organism-based. The conditions noted are these: in vivo, 0.1 mg/kg. The procedure, abridged:
as §2

A short description of data set [8]: Toxicity in ip dosed NMRI mouse assessed as maximum tolerable dose inducing minimal increase in serum calcium level administered daily for 7 consecutive days measured after day 7 by colorimetric assay. In kind it is organism-based. The conditions noted are these: in vivo.
Data set [9] relates to Mus musculus. In words: Toxicity in NMRI mouse assessed as increase in serum calcium level at 0.1 ug/kg, ip daily for 7 consecutive days measured after day 7 by colorimetric assay. In kind it is organism-based. The following applies: in vivo, 0.0001 mg/kg. The essentials: as §2
Data set [10] concerns Mus musculus. In words: Toxicity in NMRI mouse assessed as induction of calcemic effect at 20 ug/kg, ip daily for 7 consecutive days measured after day 7 by colorimetric assay. In kind it is organism-based. The following applies: in vivo, 0.02 mg/kg. The procedure, abridged: as §2
For data set [11], the target named is T1, Vitamin D3 receptor (Sus scrofa). In words: Ratio of 1-alpha,25-(OH)2D3 to compound affinity for binding to VDR in pig intestinal mucosa.

“And” between values parts separate entries of the source, which are not always exact repeats. Identical values can stand only once.

For the compound `C[C@H](CCCC(C)(C)O)[C@H]1CC[C@H]2/C(=C/C=C3/C[C@@H](O)[C@@H]4O[C@@H]4C3)CCC[C@]12C`, the figures for the Activity (in data set [1]; with MCF7 [2]; in the data set on Mus musculus [3]) were 0.4%, 1% and “Non-toxic”, respectively.
`[H][C@@]12CC[C@]([H])([C@H](C)CCCC(C)(C)O)[C@@]1(C)CCC/C2=C\C=C1\C[C@@H](O)[C@H](O)[C@H](O)C1` (stereo not given in full): the Activity with Mus musculus [4] is 13%; with MCF7 [6], 60%; in the data set on Mus musculus [7] it was “Non-toxic”; in the data set with MCF7 [2], 20%. In addition, in the data set on MCF7 [5], the Ratio turned out to be 5.
For the compound `C=C1/C(=C\C=C2/CCC[C@]3(C)[C@@H]([C@H](C)CCCC(C)(C)O)CC[C@@H]23)C[C@@H](O)C[C@@H]1O` [CALCITRIOL], the MTD at 7 days in [8] was determined as 0.0001 mg/kg/day. Also, the Activity with Mus musculus [9] was determined as 27%.
For `C[C@H](CCCC(C)(C)O)[C@H]1CC[C@H]2/C(=C/C=C3\C[C@@H](O)[C@@H]4O[C@@H]4C3)CCC[C@]12C`, the Activity result in the data set on Mus musculus [10] is “Non-toxic”; in data set [1], 25%; with MCF7 [2], 16%.
Regarding `C[C@H](CCCC(C)(C)O)[C@H]1CC[C@H]2/C(=C/C=C3C[C@@H](O)C(O)[C@H](O)C3)CCC[C@]12C` (stereo not given in full) [listing 1 of 2 here], in data set [1], the Activity is 20% and 10%. Besides, in data set [11], the Ratio is 5 and 10.
Regarding `C[C@H](CCCC(C)(C)O)[C@H]1CC[C@H]2/C(=C/C=C3\C[C@@H](O)[C@H](O)[C@@H](O)C3)CCC[C@]12C`, the Activity (in [1]; with MCF7 [2]) was 5% throughout.
With `C[C@H](CCCC(C)(C)O)[C@H]1CC[C@H]2/C(=C/C=C3/C[C@@H](O)[C@H](O)[C@@H](O)C3)CCC[C@]12C`, the Activity in [1] came out at 0.4%; with MCF7 [2], 5%.
As to `C[C@H](CCCC(C)(C)O)[C@H]1CC[C@H]2/C(=C/C=C3C[C@@H](O)C(O)[C@H](O)C3)CCC[C@]12C` (stereo not given in full) [listing 2 of 2 here], in the data set on MCF7 [2], the Activity came out at 5%.

(Values after ChEMBL document CHEMBL1154266, “Synthesis, conformational analysis, and biological evaluation of 19-nor-vitamin D3 analogues with A-ring modifications” (J Med Chem, 2009).)
